Measured values published in ChEMBL document CHEMBL1155616, “Ancistroealaines A and B, two new bioactive naphthylisoquinolines, and related naphthoic acids from Ancistrocladus ealaensis” (J Nat Prod, 2000).
≈ marks a conversion by molar mass, not a printed value.

Columns and labels:
[1] = tested on: Plasmodium falciparum; assay: Antiplasmodial activity against Plasmodium falciparum K1 in human erythrocytes by [3H]hypoxanthine uptake; type: functional, organism-based; conditions: K1, 72 h
Summary of the method: (§1)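 [³H]hypoxanthine incorporation assay, modified. Infected human red cells were exposed to serial drug dilutions for 48 h at 37 °C under reduced O₂ and raised CO₂. [³H]hypoxanthine was then added and incubation continued for 24 h. Cells were harvested on glass-fibre filters and counted by liquid scintillation. IC50 was taken from the sigmoidal inhibition curve. Runs were in duplicate and repeated at least once.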

[2] = Cytotoxicity against rat L6 cells after 4 days; type: cell-based; conditions: read-out: MIC
Summary of the method: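 Uninfected L-6 myoblasts were run in the same format as the T. cruzi assay: RPMI 1640 with 10% FBS and 2 mM L-glutamine, same serial drug dilution, 37 °C, 5% CO₂. The MIC was judged microscopically after 4 days.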

[3] = tested on: Trypanosoma brucei rhodesiense; assay: Antitrypanosomal activity against Trypanosoma brucei rhodesiense STIB900 by Alamar blue assay; type: functional, organism-based
Summary of the method: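 Bloodstream parasites were grown in Minimum Essential Medium with 2-mercaptoethanol and 15% heat-inactivated horse serum, with serial drug dilutions, for 72 h at 37 °C in 5% CO₂. Alamar Blue was then added for 2–4 h more, and fluorescence read at excitation 530 nm and emission 590 nm. Signal was expressed as % of control to give IC50.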

[4] = Cytotoxicity against mouse peritoneal macrophages; type: cell-based, Macrophage; conditions: read-out: MIC
[5] = tested on: Plasmodium falciparum; assay: Antiplasmodial activity against Plasmodium falciparum NF54 in human erythrocytes by [3H]hypoxanthine uptake; type: functional, organism-based; conditions: NF54, 72 h; summary of the method: as §1
[6] = tested on: Trypanosoma cruzi; assay: Antitrypanosomal activity against galactosidase gene containing Trypanosoma cruzi Tulahuen C2C4 trypomastigotes in rat L6 cells after 4 days; type: functional, organism-based; conditions: Tulahuen C2C4, L6, 96 h
Summary of the method: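 L-6 myoblasts were seeded at 2000 cells/well in RPMI 1640 with 10% FBS and 2 mM L-glutamine. After 24 h, 5000 trypomastigotes were added with serial drug dilutions. Plates were kept at 37 °C in 5% CO₂ for 4 days. CPRG/Nonidet substrate was added and colour read at 540 nm after 2–4 h. IC50 was taken from the sigmoidal inhibition curve.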

[7] = tested on: Leishmania donovani; assay: Antileishmanial activity against Leishmania donovani MHOM-ET-67/L82 amastigotes in mouse peritoneal macrophages; type: functional, organism-based
Summary of the method: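 Mouse peritoneal macrophages in RPMI 1640 with 10% heat-inactivated FBS were infected after 24 h with amastigotes at 3:1 (parasite:macrophage). Free parasites were removed at 4 h. Drug was added the next day and cells incubated for 96 h at 37 °C in 5% CO₂. Slides were MeOH-fixed and Giemsa-stained, and the infected/noninfected ratio counted microscopically as % of control. IC50 was obtained by linear regression.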

| SMILES | IC50 [1] [mg/L] | MCC at 96 h [2] [µg/mL] | IC50 [3] [mg/L] | MCC [4] [µg/mL] | IC50 [5] [mg/L] | IC50 [6] [mg/L] | IC50 [7] [mg/L] |
| --- | --- | --- | --- | --- | --- | --- | --- |
| COc1cc(OC)c(-c2ccc(OC)c3c(OC)cc(C)cc23)c2c1C(C)=N[C@@H](C)C2 [ANCISTROEALAINE A] | 1.2 (≈ 2.86 µM) | > 90 | 3.46 (≈ 8.25 µM) | > 30 | 4 (≈ 9.53 µM) | 2.35 (≈ 5.6 µM) | 4.1 (≈ 9.77 µM) |
| COc1cc(OC)c2c(c1-c1ccc(O)c3c(OC)cc(C)cc13)C[C@H](C)N[C@H]2C [ANCISTROEALAINE B] | 0.52 (≈ 1.28 µM) | 90 | 2.03 (≈ 4.98 µM) | > 30 | 0.79 (≈ 1.94 µM) | 17.6 (≈ 43.2 µM) | 10 (≈ 24.5 µM) |
| O=C(Cn1ccnc1[N+](=O)[O-])NCc1ccccc1 [BENZNIDAZOLE] | – | – | – | – | – | 0.3 (≈ 1.15 µM) | – |
| Nc1nc(N)nc(Nc2ccc([As]3SCC(CO)S3)cc2)n1 (stereo unspecified) [MELARSOPROL] | – | – | 0.0063 | – | – | – | – |
